Screening results as filed in PubChem BioAssay.
Rin1 Abl inh = blocks binding of human Rin1 to Abl; inhibition, % at 7.35 µM; 360,000 compounds, 0.4% hits; TR-FRET Rin1/Abl binding, biochemical; P00519+Q13671; in the data active means inhibition above about 5%, passing the limit was not always enough
Target sequence (P00519 whole entry, looked up): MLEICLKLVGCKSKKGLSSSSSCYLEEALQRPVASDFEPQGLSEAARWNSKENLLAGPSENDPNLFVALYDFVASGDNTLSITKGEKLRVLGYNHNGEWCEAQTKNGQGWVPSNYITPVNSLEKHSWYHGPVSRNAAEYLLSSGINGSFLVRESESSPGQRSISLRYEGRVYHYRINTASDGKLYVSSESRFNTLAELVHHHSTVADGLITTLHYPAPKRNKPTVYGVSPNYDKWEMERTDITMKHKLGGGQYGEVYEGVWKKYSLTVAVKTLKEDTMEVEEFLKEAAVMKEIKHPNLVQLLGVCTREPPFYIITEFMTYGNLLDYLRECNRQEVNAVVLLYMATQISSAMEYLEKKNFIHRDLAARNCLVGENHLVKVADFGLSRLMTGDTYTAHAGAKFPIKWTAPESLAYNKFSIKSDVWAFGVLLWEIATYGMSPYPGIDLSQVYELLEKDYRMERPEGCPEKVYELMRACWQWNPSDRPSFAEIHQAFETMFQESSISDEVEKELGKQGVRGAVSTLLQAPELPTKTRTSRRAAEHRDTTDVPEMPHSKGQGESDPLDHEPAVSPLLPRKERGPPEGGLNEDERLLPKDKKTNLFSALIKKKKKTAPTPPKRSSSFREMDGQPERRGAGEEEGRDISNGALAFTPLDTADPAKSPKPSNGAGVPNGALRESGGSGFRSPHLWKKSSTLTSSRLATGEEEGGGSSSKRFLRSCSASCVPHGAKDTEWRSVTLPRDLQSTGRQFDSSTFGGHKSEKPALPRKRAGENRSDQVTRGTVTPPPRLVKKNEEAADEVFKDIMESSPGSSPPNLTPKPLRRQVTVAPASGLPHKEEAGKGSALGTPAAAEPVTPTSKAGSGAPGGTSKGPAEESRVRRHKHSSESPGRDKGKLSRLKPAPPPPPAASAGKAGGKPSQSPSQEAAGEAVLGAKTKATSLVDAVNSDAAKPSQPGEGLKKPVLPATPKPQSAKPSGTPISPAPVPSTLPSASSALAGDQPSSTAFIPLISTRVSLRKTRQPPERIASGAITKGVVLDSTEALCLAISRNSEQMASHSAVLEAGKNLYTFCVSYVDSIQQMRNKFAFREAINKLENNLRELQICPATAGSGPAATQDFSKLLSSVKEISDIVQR
Target sequence (Q13671 whole entry, looked up): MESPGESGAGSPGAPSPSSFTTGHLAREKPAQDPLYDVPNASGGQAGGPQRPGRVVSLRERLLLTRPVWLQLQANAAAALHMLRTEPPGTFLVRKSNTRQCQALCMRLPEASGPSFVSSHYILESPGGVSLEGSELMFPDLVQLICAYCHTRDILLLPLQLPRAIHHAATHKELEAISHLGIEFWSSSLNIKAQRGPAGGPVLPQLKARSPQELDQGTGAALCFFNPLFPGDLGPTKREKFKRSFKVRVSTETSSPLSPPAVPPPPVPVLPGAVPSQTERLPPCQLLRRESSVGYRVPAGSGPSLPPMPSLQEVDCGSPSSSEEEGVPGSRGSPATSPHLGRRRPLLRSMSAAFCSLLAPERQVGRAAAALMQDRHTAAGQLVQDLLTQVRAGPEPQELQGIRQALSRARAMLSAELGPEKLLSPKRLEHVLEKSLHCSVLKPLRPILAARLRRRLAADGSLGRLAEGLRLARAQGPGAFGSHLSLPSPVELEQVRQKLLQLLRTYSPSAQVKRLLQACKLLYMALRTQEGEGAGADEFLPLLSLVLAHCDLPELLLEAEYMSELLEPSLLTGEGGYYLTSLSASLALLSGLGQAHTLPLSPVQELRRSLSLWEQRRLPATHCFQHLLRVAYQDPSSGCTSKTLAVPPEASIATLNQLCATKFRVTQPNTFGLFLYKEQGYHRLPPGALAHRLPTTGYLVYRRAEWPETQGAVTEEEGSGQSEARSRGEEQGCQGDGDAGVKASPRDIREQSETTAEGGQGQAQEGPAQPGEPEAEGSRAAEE
UBC13 polyUb = blocks human UBC13 polyubiquitin chain formation; inhibition, % at 20 µM; AID 485273; TR-FRET; 330,000 compounds, 0.47% hits; P61088; in the data active means inhibition above about 45%, passing the limit was not always enough
PREPL inhibitor = inhibitors of human prolyl oligopeptidase-like enzyme PREPL; recombinant PREPL, fluorescence polarization activity-based probe; Q4J6C6; 320,000 compounds, 0.68% hits; inhibition, % at 5.96 µM;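 further: 0% = enzyme with DMSO and 100% = wells lacking enzyme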
SUMO HTRF inh = SUMOylation inhibition | 290,000 compounds, 0.36% hits | P63279 | HTRF SUMOylation assay, SAE1/SAE2 + UBC9, in vitro | inhibition, % at 35 µM; in the data active means inhibition above about 50%, passing the limit was not always enough
ALR inh = human ALR oxidase inhibition via reduced H2O2. P55789. purified ALR, DTT oxidation, H2O2 HRP-luminol luminescence. inhibition, % (test concentration not listed). 290,000 compounds, 3.8% hits. AID 485317;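 active means mean replicate inhibition above about 79%, with every replicate also reaching it, limit read from the data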
RBBP9 inh = blocks human serine hydrolase RBBP9. O75884. recombinant RBBP9, FP-Rh probe fluorescence polarization. inhibition, % at 7.94 µM. 220,000 compounds, 0.2% hits. AID 1515;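 active means inhibition above the campaign mean of all tested compounds plus 3 SD, cut at about 14% in these data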;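 further: plate controls were DMSO wells with RBBP9 for no effect and wells lacking RBBP9 protein for full effect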
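system = RBBP9 protein | input = RBBP9 at 2.5 µM in dispensed solution, before mixing | measured by = fluorescence polarization (mP), excitation 525 nm, emission 598 nm | incubation = enzyme-compound preincubation 30 min, then probe labeling 45 min, 25 °C | buffer or medium = Tris-NaCl-Pluronic buffer, pH 8.0 | compound = single dose 7.94 µM | also added = FP-Rh probe, 375 nM dispensing solution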
PREPL confirm = confirmation of human PREPL enzyme inhibitors | recombinant PREPL, fluorescence polarization activity probe | shares compounds with PREPL inhibitor | inhibition, % at 5.96 µM | AID 2803 | 2,000 compounds, 67% hits;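 further: 0% = protein with DMSO and 100% = wells lacking protein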
* hit, by the source's call; ? = inconclusive; nt = no result shown. Compounds with a hit are over-represented: about 4.3% of the library has one in this group of screens. Unless noted, no stated cut-off is given here; in the data, active means inhibition above about 43%; inactive means the rest.

SMILES	Rin1 Abl inh	UBC13 polyUb	PREPL inhibitor	SUMO HTRF inh	ALR inh	RBBP9 inh	PREPL confirm
Cc1cc(C)n(C2CC(=O)N(c3ccc(Cl)c(Cl)c3)C2=O)n1 (centres undefined)	-0.2	0.5	-10.9	-4.0	-1.6	-7.8	nt
CC(C)(C)[C@@H]1COC(=O)[C@H](Cc2ccc(F)cc2)C/C=C\C[C@@H](CC(=O)N(CCO)Cc2ccccc2)C(=O)N1	4.0	8.6	48.1*	nt	-5.1	nt	46.0*
O=C(CSc1nc2ccc(NC(=O)c3ccccc3C(=O)O)cc2s1)Nc1ccc(F)c([N+](=O)[O-])c1	3.5	-9.5	50.9*	4.9	nt	nt	14.2
CCN(CC)CCCN1C=C2C(=O)C(C)(OC(=O)C3CCCC3)C(=O)C=C2C=C1c1ccsc1 (centres undefined)	1.5	-89.8	43.3*	26.1	-33.8	nt	24.6
O=C(COc1ccccc1[N+](=O)[O-])N/N=C/c1cccc(OC(=O)c2ccc3c(c2)OCO3)c1	0.5	-3.1	46.5*	7.0	-3.8	3.7	19.5
C/C(=N/NC(=O)c1ccncc1)c1ccccc1	-2.8	-0.8	6.5	-2.7	-8.9	nt	nt
Cc1ccccc1-c1ccc(Nc2ccc(N3CCOCC3)cc2)nn1	-1.3	-7.2	58.9*	30.3	93.3*	7.7	52.7*
C=CC[n+]1c(/C=C2\C=Cc3cc(C)ccc3N2CC)ccc2ccccc21	-20.1	-145.4	45.8*	7.2	71.1	-20.3	59.6*
CS(=O)(=O)N(CC(=O)NC1CCCC1)C1CCCCC1	1.7	-5.3	0.5	13.3	1.0	-5.9	nt
COC(=O)CCC(=O)OC1(C)C(=O)C=C2C=C(C3CC3)N(Cc3ccc(OC)cc3)C=C2C1=O (centres undefined)	-4.5	-43.2	59.4*	3.0	nt	nt	43.0
C[C@@H]1CN([C@@H](C)CO)C(=O)Cc2cc(NC(=O)Nc3ccc(F)cc3)ccc2O[C@@H]1CN(C)Cc1ccc(Cl)c(Cl)c1	-2.3	-16.3	14.2	nt	-3.1	nt	nt
CCOC(=O)/C(C#N)=C(C)/C=C1\Sc2ccccc2N1CC	1.6	-29.3	4.5	6.9	0.9	-3.8	nt
Nc1c(S(=O)(=O)O)cc(NC(=O)c2ccccc2)c2c1C(=O)c1ccccc1C2=O	-4.2	-42.4	65.1*	33.2	-10.6	nt	54.5*
O=C(C1CC(=O)N(c2ccc3c(c2)OCCO3)C1)N1CCN(c2ccccc2O)CC1 (centres undefined)	0.1	-1.4	45.2*	8.9	83.8*	nt	41.0
O=[N+]([O-])/C(=C\Nc1ccc(F)cc1F)S(=O)(=O)c1ccccc1	1.1	-12.8	-5.7	21.1	-3.8	nt	nt
CCc1ccccc1NC(=O)C(CC)Sc1nc2cc3c(cc2c(=O)n1Cc1ccco1)OCO3 (centres undefined)	-1.3	-11.1	-2.3	8.8	4.6	-5.0	nt
CC(=O)Nc1ccc(/C=N/NC(=O)c2cc(-c3ccco3)nc3ccccc23)cc1	-0.5	-8.5	-2.4	31.0	-6.4	-10.1	nt
Nc1ccc2ncccc2c1N	-3.3	nt	47.5*	36.2	nt	nt	46.0*
CC(C)CN(C(=O)COC(=O)c1ccc(-c2ccccc2)cc1)C1CCS(=O)(=O)C1 (centres undefined)	0.3	-5.3	48.1*	10.0	-0.6	1.5	40.1
O=C(COC(=O)c1ccc2c(c1)OCCO2)Nc1cccc(S(=O)(=O)N2CCOCC2)c1	0.3	-5.0	71.6*	-2.2	0.6	0.0	8.1
CCC(COC)Oc1cc(NCc2ccccc2)c2ncn(C(C)C)c2c1 (centres undefined)	-0.3	1.4	51.6*	nt	83.4*	nt	9.4
CCC(CO)Oc1cc(NCc2ccccc2C(F)(F)F)c2ncn(C(C)C)c2c1 (centres undefined)	1.3	6.9	47.8*	nt	-7.4	nt	19.5
O=C1N[C@@H](c2ccccc2)COC(=O)[C@H](Cc2ccc(F)cc2)CC/C=C/C[C@@H]1CC(=O)N(CCO)Cc1ccccc1	1.6	7.3	57.3*	nt	-0.7	nt	45.5*
CN(C)c1ccc(N=Nc2ccccc2C(=O)OCC(=O)N(C)c2ccccc2)cc1	-9.3	-206.4	14.0	-19.9	nt	-0.9	nt
Nc1c(-c2ccccc2)sc2ccc3ccccc3[n+]12	0.0	-13.9	-4.1	3.4	-6.7	nt	nt
SMILES	Rin1 Abl inh	UBC13 polyUb	PREPL inhibitor	SUMO HTRF inh	ALR inh	RBBP9 inh	PREPL confirm
C[n+]1ccccc1/C=C/c1cc(Br)ccc1O	2.5	-21.4	44.2*	8.2	35.8	nt	30.0
COC(=O)CCC(=O)OC1(C)C(=O)C2=CN(Cc3ccccc3)C(c3ccc(OC)cc3)=CC2=C(Br)C1=O (centres undefined)	1.6	-85.3	45.7*	nt	nt	nt	42.4
Clc1ccc(CNc2ccc(N3CCN(Cc4ccccc4)CC3)cc2)cc1	-1.8	-0.1	48.4*	0.1	43.0	nt	49.0*
CC12CCC(=O)N1C(C(=O)Nc1nc(-c3ccccc3Cl)cs1)CS2 (centres undefined)	0.9	-1.5	4.5	nt	-10.6	nt	nt
CSc1ccc(-c2nc3cnccn3c2Nc2ccc3c(c2)OCO3)cc1	2.4	-9.7	50.4*	-7.2	99.6*	-9.5	47.5*
CCN1CCCC1CNC(=O)c1ccc2c(c1)NC(=O)/C(=C\c1ccc(OC)c(OC)c1)S2 (centres undefined)	-11.2	23.3	55.5*	-2.4	-31.5	nt	61.1*
COc1ccccc1NS(=O)(=O)c1ccc2oc(N)nc2c1	-0.2	-2.1	6.6	-4.0	1.0	nt	nt
CCC(CO)[n+]1c(C)cc(/C=C2\Sc3ccccc3N2Cc2ccccc2)cc1C (centres undefined)	-1.5	nt	76.7*	-0.8	98.2*	-7.1	73.0*
O=C(COc1ccc(Cl)cc1)Nc1ccc(N2CCN(C(=O)c3ccco3)CC2)cc1	3.0	2.2	48.6*	7.6	-0.5	-2.5	48.2*
COc1ccc(NC(=O)N(C)C[C@@H]2OCc3cn(nn3)CCCC(=O)N([C@@H](C)CO)C[C@H]2C)cc1	-1.2	nt	nt	nt	nt	nt	nt
COc1cc(/C=C2\SC(=S)N(Nc3ccccc3)C2=O)ccc1O	0.5	-113.7	-126.7	6.8	?	-66.4	nt
Nc1[nH]nc2c1NN(c1ccc(Cl)cc1Cl)N2	3.3	-20.0	43.5*	5.9	0.8	3.1	12.5
CN(C)/C=N/c1sc2c(c1C#N)CCCCC2	-3.0	-13.1	6.5	10.0	58.5	-5.6	nt
OC[C@@H]1CN(CCN2CCOCC2)C[C@H](n2cnc3c(N4CCCC4)ncnc32)O1	2.1	nt	nt	nt	nt	nt	nt
c1ccc(N2CCN(c3cnc4ccccc4n3)CC2)cc1	-4.5	7.2	37.0	3.4	nt	0.3	nt
O=C(COc1ccccc1Cl)NCCCNC(=O)c1cccnc1	0.6	6.2	-2.3	6.7	-13.7	nt	nt
CC(C)n1cnc2c(NCc3ccccc3)cc(N[C@H](C)CO)cc21	-6.2	-29.4	60.5*	nt	18.3	nt	22.1
